Activity calls are given as the source filed them. No cut-off for these calls is given here.
Experiments:
Format in all cases: functional, cell-based
[1] = system: PBMC; test: Antiproliferative activity against ConA-stimulated human PBMC after 72 hrs by BrdU incorporation assay
Method in brief: (§1)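 Cells grown in RPMI at 37 °C, 5% CO2, then serum-starved 12 h. PBMC stimulated with ConA 10 µg/mL; Jurkat need no stimulation. 1 × 10^5 cells cultured 3 days with or without inhibitor, duplicate wells. Labelled with 10 µM BrdU, DNA denatured, anti-BrdU-POD added, colorimetric TMB read-out; IC50 derived.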

[2] = system: Jurkat; test: Antiproliferative activity against human Jurkat cells after 72 hrs by BrdU incorporation assay; method in brief: as §1
[3] = system: Splenocyte; test: Inhibition of irradiated BALB/c mouse splenocyte-stimulated IL2 secretion in 2C mouse splenocyte after 72 hrs by mixed lymphocyte reaction
Method in brief: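 MLR: splenocytes from 2c mice stimulated by irradiated BALB/c splenocytes in the presence of compound at the specified concentrations, 96-well cultures up to 72 h. Supernatants collected at 24, 48 and 72 h; IL-2 measured by ELISA at 450 nm.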

SMILES | IC50 [1] [nM] | IC50 [2] [nM] | inhibition [3]
Oc1cc(-c2nc(NCc3ccccc3)c3ccccc3n2)cc(O)c1O | 7000 | 950 | 
COc1ccc(Nc2nc(-c3cc(O)c(O)c(O)c3)nc3ccccc23)cc1 | 500 | 550 | 
Oc1cc(-c2nc(Nc3ccc(OC(F)(F)F)cc3)c3ccccc3n2)cc(O)c1O | 2780 | 3240 | 
COc1cc(-c2nc(Nc3ccc4c(c3)OCO4)c3ccccc3n2)cc(OC)c1OC | 380 | 600 | 
COc1cc(-c2nc(NCc3ccccc3)c3ccccc3n2)cc(OC)c1OC | 3250 | 600 | 
Oc1cc(-c2nc(Nc3ccc4nc[nH]c4c3)c3ccccc3n2)cc(O)c1O | 4340 | 2570 | 
COc1ccc(CNc2nc(-c3cc(O)c(O)c(O)c3)nc3ccccc23)cc1 | 3260 | 5430 | 
Oc1cc(-c2nc(Nc3ccc4cn[nH]c4c3)c3ccccc3n2)cc(O)c1O | 500 | 690 | 
COc1cc(-c2nc(NCc3ccc(F)c(F)c3)c3ccccc3n2)cc(OC)c1OC | 200 | 730 | 
CCCCCCCCOc1ccc(Nc2nc(-c3cc(O)c(O)c(O)c3)nc3ccccc23)cc1 | 4530 | 4250 | 
COc1cc(-c2nc(Nc3ccc(OC(F)(F)F)cc3)c3ccccc3n2)cc(OC)c1OC | 400 | 180 | 
Cc1ccc(Nc2nc(-c3cc(O)c(O)c(O)c3)nc3ccccc23)cc1 | 850 | 850 | Active
COc1cc(-c2nc(Nc3ccc(O)cc3)c3ccccc3n2)cc(OC)c1OC | 300 | 230 | 
COc1cc(-c2nc(Nc3ccc4[nH]ncc4c3)c3ccccc3n2)cc(OC)c1OC | 600 | 700 | 
COc1cc(-c2nc(Nc3ccc4cn[nH]c4c3)c3ccccc3n2)cc(OC)c1OC | 450 | 600 | 
CCCCCCCCOc1ccc(Nc2nc(-c3cc(OC)c(OC)c(OC)c3)nc3ccccc23)cc1 | 2400 | 850 | 
COc1cc(-c2nc(Nc3ccc(Cl)cc3)c3ccccc3n2)cc(OC)c1OC | 300 | 530 | 

Source: ChEMBL document CHEMBL1221292, “Design, synthesis, and evaluation of quinazoline T cell proliferation inhibitors” (Bioorg Med Chem, 2010)
